Numbering of substitutions follows the chain as printed.
Legend:
C. hominis DHFR = biological target: T1, C. hominis DHFR (Cryptosporidium parvum, UniProt Q27552); assay: Mode of inhibition: steady-state substrate profile for H2folate and NADPH; format: biochemical
T1 sequence (Q27552 1-521): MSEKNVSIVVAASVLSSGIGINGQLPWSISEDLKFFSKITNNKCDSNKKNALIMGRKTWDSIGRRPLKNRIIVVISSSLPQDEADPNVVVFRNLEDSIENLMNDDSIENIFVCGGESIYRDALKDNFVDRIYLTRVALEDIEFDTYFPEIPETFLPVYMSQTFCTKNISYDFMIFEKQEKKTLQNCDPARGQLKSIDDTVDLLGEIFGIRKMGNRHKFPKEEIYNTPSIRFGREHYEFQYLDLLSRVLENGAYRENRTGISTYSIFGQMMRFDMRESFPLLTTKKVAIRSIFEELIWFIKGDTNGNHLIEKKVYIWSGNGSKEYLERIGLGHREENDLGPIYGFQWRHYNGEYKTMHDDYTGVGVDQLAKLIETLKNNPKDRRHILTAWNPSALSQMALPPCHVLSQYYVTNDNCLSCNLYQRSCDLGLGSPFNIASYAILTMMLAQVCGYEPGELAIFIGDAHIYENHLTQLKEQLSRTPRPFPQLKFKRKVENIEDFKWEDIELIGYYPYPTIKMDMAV
In short: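 Steady-state DHFR activity followed by absorbance at 340 nm. The enzyme was bifunctional TS–DHFR expressed in E. coli BL21 and purified. The test compound, from a DMSO stock, was preincubated with enzyme and substrates for 30 min before the reaction was started. Rates were normalised to an equal-volume DMSO blank. H2folate or NADPH concentration was varied, and mode was assigned from rate profiles and Lineweaver–Burk plots by Michaelis–Menten treatment.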

[1] = biological target: T2, C. hominis Beta Face DHFR (Cryptosporidium parvum, UniProt Q27552, F207A/I196A/L203A/S195A/T199A/V200A); assay: Steady-state DHFR inhibition assay against Beta Face mutant enzyme; format: biochemical; settings: IC50 C. hominis Beta Face DHFR, Beta Face mutant enzyme, steady-state
T2 sequence (Q27552 1-521 S195A/I196A/T199A/V200A/L203A/F207A): T1 sequence (Q27552 1-521) with S195A, I196A, T199A, V200A, L203A, F207A

[2] = tested on: C. hominis Beta Face DHFR; assay: as above; format: biochemical, Cryptosporidium hominis; settings: Beta Face vs WT ChDHFR
Human DHFR = biological target: T3, Human DHFR (Homo sapiens, UniProt P00374); assay: Steady-state DHFR inhibition assay against the human enzyme; format: biochemical; settings: up to 1 mM mimetic
T3 sequence (P00374 1-187): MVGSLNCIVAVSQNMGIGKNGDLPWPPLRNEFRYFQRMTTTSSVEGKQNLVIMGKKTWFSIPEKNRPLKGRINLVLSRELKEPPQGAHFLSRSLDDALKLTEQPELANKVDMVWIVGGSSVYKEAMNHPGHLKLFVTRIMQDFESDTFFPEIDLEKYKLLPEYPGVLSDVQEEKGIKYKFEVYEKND
In short: (§1)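 Each reaction (DHFR or TS) was measured spectroscopically at 340 nm under steady-state conditions. The test compound came from a DMSO stock and was incubated with enzyme and substrates for 30 min before initiation. Activity was normalised to an equal-volume DMSO control. All targets were run at identical enzyme and ligand concentrations. Values are mean ± standard deviation.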

C. hominis TS = biological target: T4, C. hominis TS (Cryptosporidium parvum, UniProt Q27552); assay: Steady-state TS inhibition assay; format: biochemical; settings: read-out: IC50 C. hominis TS
T4 sequence (Q27552 1-521): T1 sequence (Q27552 1-521)
In short: as §1

SMILES	Mode of inhibition (C. hominis DHFR; data not shown)	IC50 [1]	Potency against Beta Face relative to WT [2]	Inhibition of human DHFR (Human DHFR)	IC50 (C. hominis TS)	Vmax, NADPH substrate profile (C. hominis DHFR; in the presence of 250 µM compound (1.33 ± 0.02 in the absence))	Vmax, H2folate substrate profile (C. hominis DHFR; in the presence of 250 µM compound (1.46 ± 0.03 in the absence))	Mode of inhibition for H2folate (C. hominis DHFR; steady-state substrate profile)	Mode of inhibition for NADPH (C. hominis DHFR; steady-state substrate profile)
Cc1ccc(CN(C(=O)Nc2ccc(CCC(=O)O)cc2Cc2ccccc2)C(=O)c2ccc(CCC(=O)O)c(CC(C)C)c2)cc1 [mimetic 1]	noncompetitive mode of inhibition	–	–	–	–	–	–	–	–
CC(C)CN(C(=O)Nc1ccc(CCC(=O)O)cc1Cc1ccccc1)C(=O)c1ccc(OCC(=O)O)c(Cc2ccccc2)c1 [mimetic 2]	–	~20 µM	at least 10 fold	no inhibition	570 ± 60 µM	0.41 ± 0.01 µmol/min	0.48 ± 0.06 µmol/min	noncompetitive (mixed) inhibitor	noncompetitive inhibitor

Reference: paper PMC3855065 (MedChemComm, 2013)
